ChEMBL document CHEMBL3407339, “A novel series of thiazolyl-pyrazoline derivatives: synthesis and evaluation of antifungal activity, cytotoxicity and genotoxicity” (Eur J Med Chem, 2015)
In brackets after ≈: the same amount, converted by molar mass.

Columns and labels:
[1] = tested on: Nakaseomyces glabratus; assay: Antifungal activity against Candida glabrata clinical isolate after 48 hrs by broth microdilution assay; format: functional
Summary of the method: (§1)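 Broth microdilution of DMSO stocks serially diluted in sterile water (4 to 0.0039 mg/mL). Yeasts grown on SDA at 37 °C for 24 h, suspended in double-strength PDB at 10⁵ spores/mL. Incubated at 37 °C for 48 h, then sprayed with 0.5% aqueous TTC. MIC = lowest concentration inhibiting visible growth. Ketoconazole reference.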

[2] = tested on: Candida albicans; assay: Antifungal activity against Candida albicans ATCC 90028 after 48 hrs by broth microdilution assay; format: functional; settings: ATCC 90028, 48 h; summary of the method: as §1
[3] = tested on: Candida tropicalis; assay: Antifungal activity against Candida tropicalis NRLL Y 12968 after 48 hrs by broth microdilution assay; format: functional; settings: NRLL Y 12968, 48 h; summary of the method: as §1
[4] = tested on: Pichia kudriavzevii; assay: Antifungal activity against Candida krusei NRLL Y 7179 after 48 hrs by broth microdilution assay; format: functional; settings: NRLL Y 7179, 48 h; summary of the method: as §1
[5] = tested on: [Candida] zeylanoides; assay: Antifungal activity against Candida zeylanoides NRLL Y 1774 after 48 hrs by broth microdilution assay; format: functional; settings: Dujonia zeylanoides, NRLL Y 1774, 48 h; summary of the method: as §1
[6] = tested on: Candida parapsilosis; assay: Antifungal activity against Candida parapsilosis NRLL Y 12696 after 48 hrs by broth microdilution assay; format: functional; settings: Lodderomyces parapsilosis, NRLL Y 12696, 48 h; summary of the method: as §1
[7] = tested on: Aspergillus flavus; assay: Antifungal activity against Aspergillus flavus NRRL 980 after 72 hrs by broth microdilution assay; format: functional; settings: NRRL 980, 72 h
Summary of the method: (§2)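 Compounds dissolved in DMSO, diluted in sterile distilled water from 4 to 0.0039 mg/mL. Molds grown on PDA at 25 °C for 5 days, suspended in double-strength PDB at 10⁵ spores/mL. Incubated at 25 °C for 72 h; mycelial growth read under stereo microscope. MIC = lowest concentration inhibiting visible growth. Ketoconazole reference.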

[8] = tested on: Aspergillus niger; assay: Antifungal activity against Aspergillus niger ATCC 1094 after 72 hrs by broth microdilution assay; format: functional; settings: ATCC 1094, 72 h; summary of the method: as §2
[9] = tested on: Aspergillus parasiticus; assay: Antifungal activity against Aspergillus parasiticus NRRL 465 after 72 hrs by broth microdilution assay; format: functional; settings: NRRL 465, 72 h; summary of the method: as §2
[10] = tested on: Fusarium solani; assay: Antifungal activity against Fusarium solani NRRL 13414 after 72 hrs by broth microdilution assay; format: functional; settings: NRRL 13414, 72 h; summary of the method: as §2
[11] = tested on: Salmonella typhimurium; assay: Mutagenicity in Salmonella typhimurium TA98 at 0.156 mg/ml after 48 hrs by AMES MPF assay in presence of Sprague-Dawley rat liver microsomal S9 fraction relative to baseline; format: toxicity, organism-based; settings: salmonella enterica subsp. enterica serovar typhimurium
Summary of the method: (§3)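 Ames MPF fluctuation test with TA98/TA100. Overnight cultures (37 °C, 14–16 h) mixed with exposure medium; ±Aroclor-1254-induced rat liver S9 (final 4.5% v/v). Compounds in DMSO, 0.156–5 mg/mL. 90 min exposure at 37 °C, then indicator medium; 48 wells per concentration, 48 h at 37 °C, in triplicate. Yellow wells counted; fold induction over baseline (mean + 1 SD of zero-dose control).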

[12] = tested on: Salmonella typhimurium; assay: Mutagenicity in Salmonella typhimurium TA98 at 0.3125 mg/ml after 48 hrs by AMES MPF assay in presence of Sprague-Dawley rat liver microsomal S9 fraction relative to baseline; format: toxicity, organism-based; settings: salmonella enterica subsp. enterica serovar typhimurium; summary of the method: as §3
[13] = tested on: Salmonella typhimurium; assay: Mutagenicity in Salmonella typhimurium TA98 at 0.625 mg/ml after 48 hrs by AMES MPF assay in presence of Sprague-Dawley rat liver microsomal S9 fraction relative to baseline; format: toxicity, organism-based; settings: salmonella enterica subsp. enterica serovar typhimurium; summary of the method: as §3
[14] = tested on: Salmonella typhimurium; assay: Mutagenicity in Salmonella typhimurium TA98 at 1.25 mg/ml after 48 hrs by AMES MPF assay in presence of Sprague-Dawley rat liver microsomal S9 fraction relative to baseline; format: toxicity, organism-based; settings: salmonella enterica subsp. enterica serovar typhimurium; summary of the method: as §3
[15] = tested on: Salmonella typhimurium; assay: Mutagenicity in Salmonella typhimurium TA98 at 2.5 mg/ml after 48 hrs by AMES MPF assay in presence of Sprague-Dawley rat liver microsomal S9 fraction relative to baseline; format: toxicity, organism-based; settings: salmonella enterica subsp. enterica serovar typhimurium; summary of the method: as §3
[16] = tested on: Salmonella typhimurium; assay: Mutagenicity in Salmonella typhimurium TA98 at 5 mg/ml after 48 hrs by AMES MPF assay in presence of Sprague-Dawley rat liver microsomal S9 fraction relative to baseline; format: toxicity, organism-based; settings: salmonella enterica subsp. enterica serovar typhimurium; summary of the method: as §3
[17] = tested on: Salmonella typhimurium; assay: Mutagenicity in Salmonella typhimurium TA98 at 0.156 mg/ml after 48 hrs by AMES MPF assay in absence of Sprague-Dawley rat liver microsomal S9 fraction relative to baseline; format: toxicity, organism-based; settings: salmonella enterica subsp. enterica serovar typhimurium; summary of the method: as §3
[18] = tested on: Salmonella typhimurium; assay: Mutagenicity in Salmonella typhimurium TA98 at 0.3125 mg/ml after 48 hrs by AMES MPF assay in absence of Sprague-Dawley rat liver microsomal S9 fraction relative to baseline; format: toxicity, organism-based; settings: salmonella enterica subsp. enterica serovar typhimurium; summary of the method: as §3
[19] = tested on: Salmonella typhimurium; assay: Mutagenicity in Salmonella typhimurium TA98 at 0.625 mg/ml after 48 hrs by AMES MPF assay in absence of Sprague-Dawley rat liver microsomal S9 fraction relative to baseline; format: toxicity, organism-based; settings: salmonella enterica subsp. enterica serovar typhimurium; summary of the method: as §3
[20] = tested on: Salmonella typhimurium; assay: Mutagenicity in Salmonella typhimurium TA98 at 1.25 mg/ml after 48 hrs by AMES MPF assay in absence of Sprague-Dawley rat liver microsomal S9 fraction relative to baseline; format: toxicity, organism-based; settings: salmonella enterica subsp. enterica serovar typhimurium; summary of the method: as §3
[21] = tested on: Salmonella typhimurium; assay: Mutagenicity in Salmonella typhimurium TA98 at 2.5 mg/ml after 48 hrs by AMES MPF assay in absence of Sprague-Dawley rat liver microsomal S9 fraction relative to baseline; format: toxicity, organism-based; settings: salmonella enterica subsp. enterica serovar typhimurium; summary of the method: as §3
[22] = tested on: Salmonella typhimurium; assay: Mutagenicity in Salmonella typhimurium TA98 at 5 mg/ml after 48 hrs by AMES MPF assay in absence of Sprague-Dawley rat liver microsomal S9 fraction relative to baseline; format: toxicity, organism-based; settings: salmonella enterica subsp. enterica serovar typhimurium; summary of the method: as §3
[23] = tested on: Salmonella typhimurium; assay: Mutagenicity in Salmonella typhimurium TA100 at 0.156 mg/ml after 48 hrs by AMES MPF assay in presence of Sprague-Dawley rat liver microsomal S9 fraction relative to baseline; format: toxicity, organism-based; settings: salmonella enterica subsp. enterica serovar typhimurium; summary of the method: as §3
[24] = tested on: Salmonella typhimurium; assay: Mutagenicity in Salmonella typhimurium TA100 at 0.3125 mg/ml after 48 hrs by AMES MPF assay in presence of Sprague-Dawley rat liver microsomal S9 fraction relative to baseline; format: toxicity, organism-based; settings: salmonella enterica subsp. enterica serovar typhimurium; summary of the method: as §3
[25] = tested on: Salmonella typhimurium; assay: Mutagenicity in Salmonella typhimurium TA100 at 0.625 mg/ml after 48 hrs by AMES MPF assay in presence of Sprague-Dawley rat liver microsomal S9 fraction relative to baseline; format: toxicity, organism-based; settings: salmonella enterica subsp. enterica serovar typhimurium; summary of the method: as §3
[26] = tested on: Salmonella typhimurium; assay: Mutagenicity in Salmonella typhimurium TA100 at 1.25 mg/ml after 48 hrs by AMES MPF assay in presence of Sprague-Dawley rat liver microsomal S9 fraction relative to baseline; format: toxicity, organism-based; settings: salmonella enterica subsp. enterica serovar typhimurium; summary of the method: as §3
[27] = tested on: Salmonella typhimurium; assay: Mutagenicity in Salmonella typhimurium TA100 at 2.5 mg/ml after 48 hrs by AMES MPF assay in presence of Sprague-Dawley rat liver microsomal S9 fraction relative to baseline; format: toxicity, organism-based; settings: salmonella enterica subsp. enterica serovar typhimurium; summary of the method: as §3
[28] = tested on: Salmonella typhimurium; assay: Mutagenicity in Salmonella typhimurium TA100 at 5 mg/ml after 48 hrs by AMES MPF assay in presence of Sprague-Dawley rat liver microsomal S9 fraction relative to baseline; format: toxicity, organism-based; settings: salmonella enterica subsp. enterica serovar typhimurium; summary of the method: as §3
[29] = tested on: Salmonella typhimurium; assay: Mutagenicity in Salmonella typhimurium TA100 at 0.156 mg/ml after 48 hrs by AMES MPF assay in absence of Sprague-Dawley rat liver microsomal S9 fraction relative to baseline; format: toxicity, organism-based; settings: salmonella enterica subsp. enterica serovar typhimurium; summary of the method: as §3
[30] = tested on: Salmonella typhimurium; assay: Mutagenicity in Salmonella typhimurium TA100 at 0.3125 mg/ml after 48 hrs by AMES MPF assay in absence of Sprague-Dawley rat liver microsomal S9 fraction relative to baseline; format: toxicity, organism-based; settings: salmonella enterica subsp. enterica serovar typhimurium; summary of the method: as §3
[31] = tested on: Salmonella typhimurium; assay: Mutagenicity in Salmonella typhimurium TA100 at 0.625 mg/ml after 48 hrs by AMES MPF assay in absence of Sprague-Dawley rat liver microsomal S9 fraction relative to baseline; format: toxicity, organism-based; settings: salmonella enterica subsp. enterica serovar typhimurium; summary of the method: as §3
[32] = tested on: Salmonella typhimurium; assay: Mutagenicity in Salmonella typhimurium TA100 at 1.25 mg/ml after 48 hrs by AMES MPF assay in absence of Sprague-Dawley rat liver microsomal S9 fraction relative to baseline; format: toxicity, organism-based; settings: salmonella enterica subsp. enterica serovar typhimurium; summary of the method: as §3
[33] = tested on: Salmonella typhimurium; assay: Mutagenicity in Salmonella typhimurium TA100 at 2.5 mg/ml after 48 hrs by AMES MPF assay in absence of Sprague-Dawley rat liver microsomal S9 fraction relative to baseline; format: toxicity, organism-based; settings: salmonella enterica subsp. enterica serovar typhimurium; summary of the method: as §3
[34] = tested on: Salmonella typhimurium; assay: Mutagenicity in Salmonella typhimurium TA100 at 5 mg/ml after 48 hrs by AMES MPF assay in absence of Sprague-Dawley rat liver microsomal S9 fraction relative to baseline; format: toxicity, organism-based; settings: salmonella enterica subsp. enterica serovar typhimurium; summary of the method: as §3
[35] = tested on: A549; assay: Antiproliferative activity against human A549 cells after 24 hrs by XTT assay; format: functional, cell-based; settings: A549, 24 h
Summary of the method: (§4)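 A549 cells in RPMI and NIH/3T3 cells in DMEM, each with fetal calf serum, antibiotics and 7.5% NaHCO₃, at 37 °C, 5% CO₂. Seeded at 20,000 cells/well, 24 h, then compounds added in medium at 500–3.9 doses (final DMSO <0.1%) for 24 h. XTT read after 3 h at 480 nm (ref 680 nm). IC₅₀ by non-linear regression; triplicates; cisplatin control.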

[36] = Cytotoxicity against mouse NIH/3T3 cells after 24 hrs by XTT assay; format: cell-based; settings: NIH3T3, 24 h; summary of the method: as §4

Fc1ccc(C2CC(c3ccc(Cl)s3)=NN2c2nc(-c3ccc(Br)cc3)cs2)cc1 (stereo unspecified)
MIC [1]: 125 µg/mL (≈ 241 µM)
MIC [2]: 250 µg/mL (≈ 482 µM)
MIC [3]: 250 µg/mL (≈ 482 µM)
MIC [4]: 250 µg/mL (≈ 482 µM)
MIC [5]: 250 µg/mL (≈ 482 µM)
MIC [6]: 250 µg/mL (≈ 482 µM)
MIC [7]: 125 µg/mL (≈ 241 µM)
MIC [8]: 250 µg/mL (≈ 482 µM)
MIC [9]: 250 µg/mL (≈ 482 µM)
MIC [10]: 250 µg/mL (≈ 482 µM)
fold change (FC) [11]: 0.68
fold change (FC) [12]: 0.81
fold change (FC) [13]: 0.95
fold change (FC) [14]: 0.81
fold change (FC) [15]: 0.68
fold change (FC) [16]: 0.81
fold change (FC) [17]: 0
fold change (FC) [18]: 0.32
fold change (FC) [19]: 0
fold change (FC) [20]: 0
fold change (FC) [21]: 0
fold change (FC) [22]: 0
fold change (FC) [23]: 2.77
fold change (FC) [24]: 3.92
fold change (FC) [25]: 3.92
fold change (FC) [26]: 5.08
fold change (FC) [27]: 3.92
fold change (FC) [28]: 2.54
fold change (FC) [29]: 1
fold change (FC) [30]: 1
fold change (FC) [31]: 0.33
fold change (FC) [32]: 0
fold change (FC) [33]: 0.33
fold change (FC) [34]: 2
IC50 [35]: 62.5 µg/mL (≈ 120 µM)
IC50 [36]: > 500 µg/mL
